In ChEMBL document CHEMBL1131596, “Novel potent nonpeptide aminopeptidase N inhibitors with a cyclic imide skeleton” (J Med Chem, 1998):

Assays:
Aminopeptidase N = Aminopeptidase N (Homo sapiens, UniProt P15144); assay: Inhibitory activity against aminopeptidase N assayed by the L-Ala-MCA method.
Dipeptidyl peptidase 4 = Dipeptidyl peptidase 4 (Homo sapiens, UniProt P27487); assay: Inhibitory activity against dipeptidyl peptidase IV (DPP- IV)
Procedure, shortened: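 Enzymatic activity was measured in intact cells (DPP-IV as a membrane-associated ecto enzyme) using glycyl-L-proline 4-methylcoumaryl-7-amide (Gly-Pro-AMC) as the substrate.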

Chain of Dipeptidyl peptidase 4 (P27487 whole entry): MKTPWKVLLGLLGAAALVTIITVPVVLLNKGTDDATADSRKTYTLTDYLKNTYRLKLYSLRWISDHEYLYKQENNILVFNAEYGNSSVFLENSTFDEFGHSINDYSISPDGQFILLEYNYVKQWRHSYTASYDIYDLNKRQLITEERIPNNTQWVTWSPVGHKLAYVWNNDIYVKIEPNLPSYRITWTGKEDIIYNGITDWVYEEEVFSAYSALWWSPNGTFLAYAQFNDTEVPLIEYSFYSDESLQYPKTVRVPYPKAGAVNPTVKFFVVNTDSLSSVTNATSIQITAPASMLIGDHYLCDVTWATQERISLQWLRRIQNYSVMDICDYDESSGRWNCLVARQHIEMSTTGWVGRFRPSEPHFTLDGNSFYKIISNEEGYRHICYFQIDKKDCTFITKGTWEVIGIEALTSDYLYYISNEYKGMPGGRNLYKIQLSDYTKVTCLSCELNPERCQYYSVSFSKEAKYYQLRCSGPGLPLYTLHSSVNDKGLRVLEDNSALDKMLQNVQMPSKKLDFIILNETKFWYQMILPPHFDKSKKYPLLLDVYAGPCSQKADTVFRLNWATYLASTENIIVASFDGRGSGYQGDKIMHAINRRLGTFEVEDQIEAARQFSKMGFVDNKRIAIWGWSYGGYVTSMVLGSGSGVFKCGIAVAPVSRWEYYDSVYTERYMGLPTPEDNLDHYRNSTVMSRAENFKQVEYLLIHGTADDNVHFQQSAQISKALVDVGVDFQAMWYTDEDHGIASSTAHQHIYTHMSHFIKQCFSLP
Chain of Aminopeptidase N (P15144 whole entry): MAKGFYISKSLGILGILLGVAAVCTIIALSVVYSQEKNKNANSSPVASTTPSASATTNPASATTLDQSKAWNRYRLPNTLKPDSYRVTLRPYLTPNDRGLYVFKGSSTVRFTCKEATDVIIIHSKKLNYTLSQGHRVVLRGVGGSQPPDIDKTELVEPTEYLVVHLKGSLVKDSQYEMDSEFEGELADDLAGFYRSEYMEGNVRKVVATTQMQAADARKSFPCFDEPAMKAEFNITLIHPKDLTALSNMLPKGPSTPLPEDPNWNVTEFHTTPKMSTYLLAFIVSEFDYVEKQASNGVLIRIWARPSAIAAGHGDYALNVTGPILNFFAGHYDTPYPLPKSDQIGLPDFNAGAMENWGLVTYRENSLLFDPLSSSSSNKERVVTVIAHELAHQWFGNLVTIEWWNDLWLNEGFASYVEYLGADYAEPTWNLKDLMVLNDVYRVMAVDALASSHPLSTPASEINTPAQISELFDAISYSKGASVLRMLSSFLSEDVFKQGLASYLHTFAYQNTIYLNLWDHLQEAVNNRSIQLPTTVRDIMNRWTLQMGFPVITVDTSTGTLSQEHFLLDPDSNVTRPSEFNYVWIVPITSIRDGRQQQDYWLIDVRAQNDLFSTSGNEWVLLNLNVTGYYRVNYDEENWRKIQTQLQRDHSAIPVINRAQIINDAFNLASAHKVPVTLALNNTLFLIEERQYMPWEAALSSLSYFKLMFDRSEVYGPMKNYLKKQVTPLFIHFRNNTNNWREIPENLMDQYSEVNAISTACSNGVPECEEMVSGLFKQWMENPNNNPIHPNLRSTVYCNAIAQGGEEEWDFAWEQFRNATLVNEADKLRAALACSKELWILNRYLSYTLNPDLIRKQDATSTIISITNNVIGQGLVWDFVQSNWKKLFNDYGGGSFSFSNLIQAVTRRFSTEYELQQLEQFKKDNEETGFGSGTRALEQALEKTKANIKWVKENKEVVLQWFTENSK

Row | Structure (SMILES) | IC50 (Aminopeptidase N) [µM] | IC50 (Dipeptidyl peptidase 4) [µM]
1 | Cc1cccc(C)c1N1C(=O)c2cccc(O)c2C1=O | 265 | 
2 | Cc1cccc(C)c1N1C(=O)c2cccc(N)c2C1=O | > 376 | > 376
3 | CC(C)c1ccc(N2C(=O)Cc3ccccc3C2=O)cc1 | > 358 | > 358
4 | O=C1Cc2ccccc2C(=O)N1c1ccccc1 | 395 | > 421
5 | Cc1ccc(C)c(N2C(=O)Cc3ccccc3C2=O)c1 | 60.3 | > 377
6 | CC(C)c1ccccc1N1C(=O)Cc2ccccc2C1=O | 194 | > 358
7 | CCc1cccc(CC)c1N1C(=O)c2ccccc2C1=O | 303 | > 358
8 | CCc1ccccc1N1C(=O)Cc2ccccc2C1=O | 67.1 | > 377
9 | Cc1cc(C)cc(N2C(=O)Cc3ccccc3C2=O)c1 | 23.4 | > 377
10 | COc1ccccc1N1C(=O)Cc2ccccc2C1=O | 110 | > 374
11 | Cc1cccc(N2C(=O)Cc3ccccc3C2=O)c1C | 113 | > 377
12 | CC(C)c1cccc(C(C)C)c1N1C(=O)c2ccccc2C1=O | > 325 | 
13 | Cc1cccc(C)c1N1C(=O)c2ccccc2C1=O | > 398 | 
14 | CC(C)c1cccc(C(C)C)c1N1C(=O)c2cc3ccccc3cc2C1=O | > 280 | 
15 | Cc1ccc(N2C(=O)Cc3ccccc3C2=O)c(C)c1 | 187 | > 377
16 | CC(C)c1cccc(C(C)C)c1N1C(=O)c2cccc(N)c2C1=O | 20.8 | 
17 | CC(C)c1cccc(C(C)C)c1N1C(=O)c2cccc([N+](=O)[O-])c2C1=O | > 284 | 
18 | CC(C)c1cccc(C(C)C)c1N1C(=O)c2ccc([N+](=O)[O-])cc2C1=O | > 284 | 
19 | Cc1cccc(C)c1N1C(=O)Cc2ccccc2C1=O | 157 | > 377

Further lines, results first:

Row | IC50 (Aminopeptidase N) [µM] | IC50 (Dipeptidyl peptidase 4) [µM] | Structure (SMILES)
20 |  | 87.9 | Cc1cccc(C)c1N1C(=O)c2ccc(N)cc2C1=O
21 |  | 65.9 | CC(C)c1cccc(C(C)C)c1N1C(=O)c2ccc(O)cc2C1=O
22 | 144 | > 327 | O=C1Cc2ccccc2C(=O)N1c1c(Cl)cccc1Cl
23 | 10.9 | > 311 | CC(C)c1cccc(C(C)C)c1N1C(=O)Cc2ccccc2C1=O
24 |  | 74.1 | Cc1cccc(C)c1N1C(=O)c2ccc(O)cc2C1=O
25 | > 472 | 86.3 | O=C([C@@H]1CCCN1)N1CCC[C@H]1B(O)O
26 | > 308 | > 308 | CCc1cccc(CC)c1N1C(=O)c2ccc([N+](=O)[O-])cc2C1=O
27 |  | 43.6 | CC(C)c1cccc(C(C)C)c1N1C(=O)c2cccc(O)c2C1=O
28 |  | > 341 | CCc1cccc(CC)c1N1C(=O)Cc2ccccc2C1=O
29 |  | 43.3 | CCc1cccc(CC)c1N1C(=O)c2ccc(O)cc2C1=O
30 | 3.18 | > 353 | CSc1ccccc1N1C(=O)Cc2ccccc2C1=O
31 |  | 251 | CC(C)c1cccc(C(C)C)c1N1C(=O)c2ccc(N)cc2C1=O
32 |  | > 324 | CC(C)C[C@H](NC(=O)C(O)[C@H](N)Cc1ccccc1)C(=O)O (single isomer, unassigned) [UBENIMEX]
33 | 0.83 | > 259 | CCCCC[C@H](CC(=O)NO)C(=O)N[C@H](C(=O)N1CCC[C@H]1CO)C(C)C [ACTINONIN]
